Data published in ChEMBL document CHEMBL1156119 (J Med Chem, 2009).
Calls of active or inactive are those of the source. The calls are words filed in the database; no cut-off is given here.

Tests used:
[1] = molecular target: Major prion protein (Homo sapiens) (UniProt P04156); test: Binding affinity to human PrP up to 40 uM by surface plasmon resonance assay
SMB [2] = test: Antiprion activity against Scrapie prion protein-mediated scrapie in mouse SMB cells assessed as remaining PrP-Sc level at 10 uM after 5 days by Bradford assay relative to control; type: cell-based
Outline: (§1)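 SMB scrapie-infected mouse cells, non-neuronal, in medium 199 with 10% newborn calf and 5% fetal calf serum, seeded at 3 × 10⁴ cells/well and attached for 24 h. Compound DMSO stocks were diluted via HBSS into medium and applied for 5 days. Lysates of ~30-40 μg protein/well were dot-blotted, digested with proteinase K at 75 μg mL⁻¹ (1 h, 37 °C) and denatured in 1.8 M guanidine thiocyanate. Read-out was %PrP^Sc versus DMSO-only control, in triplicate.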

[3] = Antiprion activity against Scrapie prion protein-mediated scrapie in mouse SMB cells assessed as remaining PrP-Sc level after 5 days by Bradford assay; type: cell-based; settings: 120 h
Outline: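 Same SMB dot-blot protocol with 5-day exposure. Compounds were rescreened over a range of concentrations to fit an EC₅₀ from dose-response curves. Each determination was run in triplicate, in at least two independent experiments. PrP^Sc was measured relative to an untreated DMSO-only control.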

[4] = molecular target: Major prion protein (Mus musculus) (UniProt P04925); test: Binding affinity to mouse PrP up to 40 uM by surface plasmon resonance assay
[5] = Cytotoxicity against mouse SMB cells at 10 uM after 5 days by MTT assay; type: cell-based; settings: 120 h
Outline: (§2)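 SMB cells were seeded at 3 × 10⁴ cells/well and attached for 24 h. Compound was added from DMSO stock diluted through HBSS into the medium, and cells were exposed for 5 days. Viability was read by MTT assay following the standard reagent protocol.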

SMB [6] = test: Antiprion activity against Scrapie prion protein-mediated scrapie in mouse SMB cells assessed as remaining PrP-Sc level at 20 uM after 5 days by Bradford assay relative to control; type: cell-based; outline: as §1
[7] = Cytotoxicity against mouse SMB cells at 20 uM after 5 days by MTT assay; type: cell-based; settings: 120 h; outline: as §2
SMB [8] = test: Antiprion activity against Scrapie prion protein-mediated scrapie in mouse SMB cells assessed as remaining PrP-Sc level at 1 uM after 5 days by Bradford assay relative to control; type: cell-based
Outline: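 Compound DMSO stocks were diluted via HBSS into medium and applied for 5 days. Lysates of ~30-40 μg protein/well were dot-blotted, digested with proteinase K at 75 μg mL⁻¹ (1 h, 37 °C) and denatured in 1.8 M guanidine thiocyanate. Read-out was %PrP^Sc versus DMSO-only control, in triplicate.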

[9] = Antiprion activity against Scrapie prion protein-mediated scrapie in mouse ScNB cells assessed as PrP-res accumulation after 4 days by immunoblotting; type: cell-based; settings: 96 h
SMB [10] = test: Antiprion activity against Scrapie prion protein-mediated scrapie in mouse SMB cells assessed as remaining PrP-Sc level at 24 uM after 5 days by Bradford assay relative to control; type: cell-based
SMB [11] = test: Antiprion activity against Scrapie prion protein-mediated scrapie in mouse SMB cells by dot blot analysis; type: cell-based; outline: as §1
[12] = Antiprion activity against Scrapie prion protein-mediated scrapie in RML mouse ScN2a cells assessed as reduction of PrP-Sc level after 6 days by immunoblotting; type: cell-based; settings: 144 h

Chain of Major prion protein (Mus musculus) (P04925 whole entry): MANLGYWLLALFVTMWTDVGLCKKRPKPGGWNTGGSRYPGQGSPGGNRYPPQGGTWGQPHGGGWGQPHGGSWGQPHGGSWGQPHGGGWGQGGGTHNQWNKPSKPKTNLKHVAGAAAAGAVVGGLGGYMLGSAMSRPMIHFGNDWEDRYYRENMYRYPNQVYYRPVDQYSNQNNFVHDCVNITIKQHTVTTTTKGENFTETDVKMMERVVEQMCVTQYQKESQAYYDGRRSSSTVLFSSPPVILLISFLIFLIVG

Row | Structure (SMILES) | Activity [1] | EC50 [3] [nM] | Activity [4] | Activity (SMB [8]) [%] | further results
1 | COc1cccc(NC(=O)C(=O)c2c[nH]c3ccccc23)c1 | inactive | 230 | inactive |  | Remaining PrP-Sc level (SMB [2]): 17.5%
2 | CC(C)NC(=O)C(=O)c1c[nH]c2ccccc12 |  |  |  |  | Activity [5]: Toxic; Remaining PrP-Sc level (SMB [6]): 74.9%; Activity [7]: Toxic
3 | O=C(Nc1ccc(O)cc1)C(=O)c1c[nH]c2ccccc12 | inactive | 240 | inactive | 17.8 | 
4 | O=C(Nc1cnc2ccccc2c1)C(=O)c1c[nH]c2ccccc12 | inactive | 170 | inactive | 41.3 | 
5 | COc1ccc(NC(=O)C(=O)c2c[nH]c3ccccc23)cc1 | inactive | 11 | inactive | 6.7 | 
6 | COc1cc(/C=C/C(=O)CC(=O)/C=C/c2ccc(O)c(OC)c2)ccc1O [CURCUMIN] |  | 950 |  |  | EC50 [9]: 10 nM
7 | CN(C(=O)C(=O)c1c[nH]c2ccccc12)c1ccccc1 |  |  |  |  | Activity (SMB [10]): 127%
8 | O=C(Nc1ccc(F)nc1)C(=O)c1c[nH]c2ccccc12 |  | 1210 |  | 52.3 | Activity (SMB [11]): Dose-dependent effect
9 | O=C(Nc1ccc(N2CCOCC2)cc1)C(=O)c1c[nH]c2ccccc12 |  | 9 |  | 4.6 | Activity (SMB [11]): Dose-dependent effect
10 | O=C(Nc1cccc(F)c1)C(=O)c1c[nH]c2ccccc12 | inactive | 640 | inactive | 27.1 | 
11 | O=C(Nc1ccc(N2CCCCC2)cc1)C(=O)c1c[nH]c2ccccc12 |  | 72 |  | 6.5 | Activity (SMB [11]): Dose-dependent effect
12 | CCN(CC)CCCC(C)Nc1c2ccc(Cl)cc2nc2ccc(OC)cc12 (configuration not stated) [QUINACRINE] |  | 420 |  |  | EC50 [12]: 300 nM
